Laboratory results published in ChEMBL document CHEMBL1671618, “Functional cloning and characterization of the multidrug efflux pumps NorM from Neisseria gonorrhoeae and YdhE from Escherichia coli” (Antimicrob Agents Chemother, 2008).
In brackets after ≈: the same amount, converted by molar mass. Activity calls are given as the source filed them. No cut-off for these calls is given here.

Columns and labels:
[1] = system: Escherichia coli; test: Antimicrobial activity against AcrAB-deficient Escherichia coli AG100AX harboring pBAD plasmid after 18 to 24 hrs by two fold dilution method; type: functional
Method in brief: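 Twofold agar dilution on LB agar containing the antimicrobial, inoculum 10⁴ CFU/spot. Growth was scored after 18–24 h at 37°C, and each MIC determination was repeated at least four times.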

[2] = system: Escherichia coli; test: Antimicrobial activity against AcrAB-deficient Escherichia coli AG100AX harboring pBADomegaydhE plasmid containing Escherichia coli multidrug efflux pump YdhE after 18 to 24 hrs by two fold dilution method; type: functional
[3] = system: Escherichia coli; test: Antimicrobial activity against AcrAB-deficient Escherichia coli AG100AX harboring pBADomeganorM plasmid containing Neisseria gonorrhoeae multidrug efflux pump NorM after 18 to 24 hrs by two fold dilution method; type: functional
[4] = molecular target: T1, Multidrug resistance protein MdtK (Escherichia coli (strain K12), UniProt P37340); test: Binding affinity to Escherichia coli K-12 multidrug efflux protein YdhE […] in presence of 0.02% DDM surfactant by fluorescence polarization assay
T1 sequence (P37340 whole entry): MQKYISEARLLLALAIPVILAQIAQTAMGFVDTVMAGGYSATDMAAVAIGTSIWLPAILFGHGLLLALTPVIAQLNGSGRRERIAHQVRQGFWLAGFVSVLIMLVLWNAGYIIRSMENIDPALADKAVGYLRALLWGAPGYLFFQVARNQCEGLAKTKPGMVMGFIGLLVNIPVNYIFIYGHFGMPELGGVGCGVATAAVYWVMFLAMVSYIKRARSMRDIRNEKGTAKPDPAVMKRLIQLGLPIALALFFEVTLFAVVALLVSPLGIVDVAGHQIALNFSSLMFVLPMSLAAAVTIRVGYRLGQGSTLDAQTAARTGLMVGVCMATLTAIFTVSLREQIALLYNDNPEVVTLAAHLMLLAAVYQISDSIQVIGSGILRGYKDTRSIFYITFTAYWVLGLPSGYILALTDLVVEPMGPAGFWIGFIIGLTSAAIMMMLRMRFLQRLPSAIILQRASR

[5] = Binding affinity to Neisseria gonorrhoeae FA19 multidrug efflux protein NorM expressed in Escherichia coli AG100AX in presence of 0.02% DDM surfactant by fluorescence polarization assay
[6] = system: Neisseria gonorrhoeae; test: Activity of Neisseria gonorrhoeae FA19 multidrug efflux protein NorM expressed in Escherichia coli AG100AX assessed as reduction in compound accumulation in presence of 100 mM NaCl by fluorimetric assay
Method in brief: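 Arabinose-induced (0.01%) AG100AX cells at OD600 1.0 were held in 0.1 M Tris-HCl pH 7.0 with ethidium bromide (20 μg/ml final), then 100 mM NaCl, or KCl for comparison, was added. At each time point a 1-ml sample was centrifuged at 4°C and washed, and fluorescence read at ex 500/em 580 nm.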

[7] = molecular target: T2, Multidrug resistance protein MdtK (Escherichia coli (strain K12)) (UniProt P37340); test: Activity of Escherichia coli K-12 multidrug efflux protein YdhE expressed in Escherichia coli AG100AX assessed as reduction in compound accumulation by fluorimetric assay
T2 sequence (whole entry): T1 sequence (P37340 whole entry)
Method in brief: (§1)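 AG100AX cells carrying the pBAD-based plasmid were grown in LB with 0.01% L-arabinose at 37°C to OD600 1.0, washed, and resuspended to OD600 1.0 in 0.1 M Tris-HCl pH 7.0. Norfloxacin (100 μM final) or ethidium bromide (20 μg/ml final) was added and samples taken over time. CCCP (100 μM final) was added at 15 min. After a further 15 min, CCCP was removed and cells re-energized with 0.4% glucose. Maximum fluorescence was normalized to 100%.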

[8] = system: Neisseria gonorrhoeae; test: Activity of Neisseria gonorrhoeae FA19 multidrug efflux protein NorM expressed in Escherichia coli AG100AX assessed as reduction in compound accumulation by fluorimetric assay; method in brief: as §1
[9] = molecular target: T2, Multidrug resistance protein MdtK (Escherichia coli (strain K12)); test: Inhibition of Escherichia coli K-12 multidrug efflux protein YdhE expressed in Escherichia coli AG100AX assessed as assessed as increase in Norfloxacin accumulation at 100 uM after 15 mins by fluorimetric assay; method in brief: as §1
[10] = system: Neisseria gonorrhoeae; test: Inhibition of Neisseria gonorrhoeae FA19 multidrug efflux protein NorM expressed in Escherichia coli AG100AX assessed as increase in Norfloxacin accumulation at 100 uM after 15 mins by fluorimetric assay; method in brief: as §1
[11] = system: Neisseria gonorrhoeae; test: Inhibition of Neisseria gonorrhoeae FA19 multidrug efflux protein NorM expressed in Escherichia coli AG100AX assessed as increase in ethidium bromide accumulation at 100 uM after 15 mins by fluorimetric assay; method in brief: as §1
[12] = molecular target: T2, Multidrug resistance protein MdtK (Escherichia coli (strain K12)); test: Inhibition of Escherichia coli K-12 multidrug efflux protein YdhE expressed in Escherichia coli AG100AX assessed as assessed as increase in ethidium bromide accumulation at 100 uM after 15 mins by fluorimetric assay; method in brief: as §1

Molecule: CO[C@@H]1[C@@H](OC(N)=O)[C@@H](O)[C@H](Oc2ccc3c(O)c(NC(=O)c4ccc(O)c(CC=C(C)C)c4)c(=O)oc3c2C)OC1(C)C [NOVOBIOCIN]
- MIC [1]: 1.56 µg/mL (≈ 2.55 µM)
- MIC [2]: 3.12 µg/mL (≈ 5.1 µM)
- MIC [3]: 3.12 µg/mL (≈ 5.1 µM)

Molecule: COc1cccc2c1C(=O)c1c(O)c3c(c(O)c1C2=O)C[C@@](O)(C(=O)CO)C[C@@H]3O[C@H]1C[C@H](N)[C@H](O)[C@H](C)O1 [DOXORUBICIN]
- MIC [1]: 1.56 µg/mL (≈ 2.87 µM)
- MIC [2]: 6.25 µg/mL (≈ 11.5 µM)
- MIC [3]: 6.25 µg/mL (≈ 11.5 µM)

Molecule: CCn1cc(C(=O)O)c(=O)c2cc(F)c(N3CCNCC3)nc21 [ENOXACIN]
- MIC [1]: 0.031 µg/mL (≈ 0.0968 µM)
- MIC [2]: 0.063 µg/mL (≈ 0.197 µM)
- MIC [3]: 0.063 µg/mL (≈ 0.197 µM)

Molecule: C[n+]1ccc(-c2cc[n+](C)cc2)cc1.[Cl-].[Cl-] [PARAQUAT DICHLORIDE]
- MIC [1]: 156 µg/mL
- MIC [2]: 156 µg/mL
- MIC [3]: 156 µg/mL

Molecule: CN[C@H](CC(C)C)C(=O)N[C@H]1C(=O)N[C@@H](CC(N)=O)C(=O)N[C@H]2C(=O)N[C@H]3C(=O)N[C@H](C(=O)N[C@H](C(=O)O)c4cc(O)cc(O)c4-c4cc3ccc4O)[C@H](O)c3ccc(c(Cl)c3)Oc3cc2cc(c3O[C@@H]2O[C@H](CO)[C@@H](O)[C@H](O)[C@H]2O[C@H]2C[C@](C)(N)[C@H](O)[C@H](C)O2)Oc2ccc(cc2Cl)[C@H]1O [VANCOMYCIN]
- MIC [1]: 250 µg/mL (≈ 173 µM)
- MIC [2]: 250 µg/mL (≈ 173 µM)
- MIC [3]: 250 µg/mL (≈ 173 µM)

Molecule: CCn1cc(C(=O)O)c(=O)c2cc(F)c(N3CCNCC3)cc21 [NORFLOXACIN]
- Kd [4]: 98.4 µM
- Kd [5]: 126 µM
- Activity [6]: Active
- MIC [1]: 0.008 µg/mL (≈ 0.0251 µM)
- MIC [2]: 0.016 µg/mL (≈ 0.0501 µM)
- MIC [3]: 0.032 µg/mL (≈ 0.1 µM)

Molecule: CN(C)[C@@H]1C(O)=C(C(N)=O)C(=O)[C@@]2(O)C(O)=C3C(=O)c4c(O)cccc4[C@@](C)(O)[C@H]3C[C@@H]12 [TETRACYCLINE]
- MIC [1]: 1.25 µg/mL (≈ 2.81 µM)
- MIC [2]: 1.25 µg/mL (≈ 2.81 µM)
- MIC [3]: 1.25 µg/mL (≈ 2.81 µM)

Molecule: CC[n+]1c(-c2ccccc2)c2cc(N)ccc2c2ccc(N)cc21.[Br-] [HOMIDIUM BROMIDE]
- Kd [4]: 9.8 µM
- Kd [5]: 12.3 µM
- Activity [7]: Active
- Activity [6]: Active
- MIC [1]: 7.81 µg/mL
- Activity [8]: Active
- MIC [2]: 15.6 µg/mL
- MIC [3]: 15.6 µg/mL

Molecule: CN(C)c1ccc(O)c2c1C[C@H]1C[C@H]3[C@H](N(C)C)C(O)=C(C(N)=O)C(=O)[C@@]3(O)C(O)=C1C2=O [MINOCYCLINE]
- MIC [1]: 0.625 µg/mL (≈ 1.37 µM)
- MIC [2]: 0.625 µg/mL (≈ 1.37 µM)
- MIC [3]: 0.625 µg/mL (≈ 1.37 µM)

Molecule: CN[C@@H]1[C@H](O[C@H]2[C@H](O[C@H]3[C@H](O)[C@@H](O)[C@H](N=C(N)N)[C@@H](O)[C@@H]3N=C(N)N)O[C@@H](C)[C@]2(O)C=O)O[C@@H](CO)[C@H](O)[C@H]1O [STREPTOMYCIN]
- MIC [1]: > 50000 µg/mL
- MIC [2]: > 50000 µg/mL
- MIC [3]: > 50000 µg/mL

Molecule: [Cl-].c1ccc([P+](c2ccccc2)(c2ccccc2)c2ccccc2)cc1 [TETRAPHENYLPHOSPHONIUM CHLORIDE]
- MIC [1]: 12.5 µg/mL
- MIC [2]: 25 µg/mL
- MIC [3]: 25 µg/mL

Molecule: O=C(N[C@H](CO)[C@H](O)c1ccc([N+](=O)[O-])cc1)C(Cl)Cl [CHLORAMPHENICOL]
- MIC [1]: 0.625 µg/mL (≈ 1.93 µM)
- MIC [2]: 0.625 µg/mL (≈ 1.93 µM)
- MIC [3]: 0.625 µg/mL (≈ 1.93 µM)

Molecule: CCn1cc(C(=O)O)c(=O)c2ccc(C)nc21 [NALIDIXIC ACID]
- MIC [1]: 0.625 µg/mL (≈ 2.69 µM)
- MIC [2]: 0.625 µg/mL (≈ 2.69 µM)
- MIC [3]: 0.625 µg/mL (≈ 2.69 µM)

Molecule: COc1ccc2cc3[n+](cc2c1OC)CCc1cc2c(cc1-3)OCO2.[Cl-] [BERBERINE CHLORIDE]
- MIC [1]: 31.2 µg/mL
- MIC [2]: 250 µg/mL
- MIC [3]: 250 µg/mL

Molecule: Nc1ccc2cc3ccc(N)cc3nc2c1 [PROFLAVINE]
- MIC [1]: 6.25 µg/mL (≈ 29.9 µM)
- MIC [2]: 12.5 µg/mL (≈ 59.7 µM)
- MIC [3]: 12.5 µg/mL (≈ 59.7 µM)

Molecule: O=C(O)c1cn(C2CC2)c2cc(N3CCNCC3)c(F)cc2c1=O [CIPROFLOXACIN]
- Kd [4]: 90.9 µM
- Kd [5]: 121 µM
- Activity [7]: Active
- Activity [8]: Active

Molecule: N#CC(C#N)=NNc1cccc(Cl)c1 [CARBONYL CYANIDE M-CHLOROPHENYLHYDRAZONE]
- inhibition [9]: Active
- inhibition [10]: Active
- inhibition [11]: Active
- inhibition [12]: Active
- MIC [1]: 6.25 µg/mL (≈ 30.5 µM)
- MIC [2]: 6.25 µg/mL (≈ 30.5 µM)
- MIC [3]: 6.25 µg/mL (≈ 30.5 µM)

Molecule: GENTAMICIN
- MIC [1]: 2.5 µg/mL
- MIC [2]: 2.5 µg/mL
- MIC [3]: 2.5 µg/mL

Molecule: CCn1cc(C(=O)O)c(=O)c2cc(F)c(N3CCNC(C)C3)c(F)c21 (stereo not drawn) [LOMEFLOXACIN]
- MIC [1]: 0.016 µg/mL (≈ 0.0455 µM)
- MIC [2]: 0.016 µg/mL (≈ 0.0455 µM)
- MIC [3]: 0.032 µg/mL (≈ 0.0911 µM)

Molecule: CN(C)c1ccc(C(=C2C=CC(=[N+](C)C)C=C2)c2ccc(N(C)C)cc2)cc1.[Cl-] [GENTIAN VIOLET]
- MIC [1]: 0.625 µg/mL
- MIC [2]: 2.5 µg/mL
- MIC [3]: 2.5 µg/mL
